Experimental data reported in ChEMBL document CHEMBL1795306, “Acyl derivatives of p-aminosulfonamides and dapsone as new inhibitors of the arginine methyltransferase hPRMT1” (Bioorg Med Chem, 2011).
Activity calls are given as the source filed them. The calls are words filed in the database; no cut-off is given here.

Experiments:
[1] = biological target: T1, Protein arginine N-methyltransferase 1 (Homo sapiens, UniProt Q99873); assay: Inhibition of human recombinant PRMT1-mediated arginine methylation at 10 uM using nonhistone protein Npl3 substrate by ELISA
Target sequence in this assay (Q99873 whole entry, looked up): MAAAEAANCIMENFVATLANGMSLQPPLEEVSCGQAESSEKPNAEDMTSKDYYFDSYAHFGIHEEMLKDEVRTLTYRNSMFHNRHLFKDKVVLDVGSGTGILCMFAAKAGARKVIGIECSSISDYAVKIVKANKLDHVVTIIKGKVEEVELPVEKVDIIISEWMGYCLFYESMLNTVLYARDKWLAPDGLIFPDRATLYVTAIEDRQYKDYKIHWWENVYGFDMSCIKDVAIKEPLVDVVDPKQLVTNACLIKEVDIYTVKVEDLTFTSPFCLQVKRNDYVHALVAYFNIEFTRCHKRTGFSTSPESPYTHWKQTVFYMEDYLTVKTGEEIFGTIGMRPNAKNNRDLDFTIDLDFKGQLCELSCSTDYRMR

[2] = biological target: T1, Protein arginine N-methyltransferase 1; assay: Inhibition of human recombinant PRMT1-mediated arginine methylation at 50 uM using nonhistone protein Npl3 substrate by ELISA
Target sequence in this assay (Q99873 whole entry, looked up): as above

[3] = biological target: T2, Histone-lysine N-methyltransferase SETD7 (Homo sapiens) (UniProt Q8WTS6); assay: Inhibition of methyl transferase activity of SET7/9 at 50 uM using biotinylated histone H3(1-21) substrate by In-vitro time resolved fluorescence immunosorbent methyltransferase assay
T2 sequence (whole entry): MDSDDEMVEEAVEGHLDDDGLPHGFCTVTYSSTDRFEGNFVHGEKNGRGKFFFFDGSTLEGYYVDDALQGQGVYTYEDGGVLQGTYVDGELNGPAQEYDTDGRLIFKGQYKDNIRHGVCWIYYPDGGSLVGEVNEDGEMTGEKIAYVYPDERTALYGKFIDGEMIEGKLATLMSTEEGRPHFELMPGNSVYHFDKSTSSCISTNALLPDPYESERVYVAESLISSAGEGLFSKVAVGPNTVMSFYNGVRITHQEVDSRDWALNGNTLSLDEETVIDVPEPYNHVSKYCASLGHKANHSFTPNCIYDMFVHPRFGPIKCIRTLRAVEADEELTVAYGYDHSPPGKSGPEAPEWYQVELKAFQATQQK
Summary of the method: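 Biotinylated human histone H3 peptide (aa 1-21, 20 pmol/well) bound to streptavidin plates. Recombinant human GST-Set7/9 preincubated with inhibitor (DMSO) 10 min at 30 °C, then transferred to wells; reaction started with SAM. Methylation detected with rabbit anti-methyl H3K4 antibody and europium-labelled anti-rabbit IgG, read by time-resolved fluorescence (340/615 nm) after enhancement solution.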

[4] = Growth inhibition of human MCF7a cells by MTS assay; type: functional
[5] = test system: LNCaP; assay: Inhibition of androgen dependent transcription in human LNCAP cells assessed as blockade of R1881-induced transcription at 25 uM by androgen derived MMTV-luciferase reporter gene assay; type: functional, cell-based
Summary of the method: (§1)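 LNCaP cells (2×10^5) grown in RPMI1640/10% FCS, switched to phenol-red-free RPMI1640 with 10% double-stripped FCS, transfected with 500 ng MMTV-Luc (androgen-driven) or TK-Luc (androgen-independent) reporter per well. Six hours later inhibitor or DMSO added, then overnight with or without 10^-10 M R1881; luciferase read. Three experiments in duplicate, mean + SD (n = 6).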

[6] = biological target: T1, Protein arginine N-methyltransferase 1; assay: Inhibition of human recombinant PRMT1-mediated arginine methylation using nonhistone protein Npl3 substrate by ELISA
Target sequence in this assay (Q99873 whole entry): as the sequence (Q99873 whole entry, looked up) above

[7] = biological target: T3, Histone-arginine methyltransferase CARM1 (Mus musculus) (UniProt Q9WVG6); assay: Inhibition of mouse FLAG-tagged CARM1-mediated arginine methylation using histone H3(1-31) and [14C]-SAM at 0.01 to 2 mM
T3 sequence (whole entry): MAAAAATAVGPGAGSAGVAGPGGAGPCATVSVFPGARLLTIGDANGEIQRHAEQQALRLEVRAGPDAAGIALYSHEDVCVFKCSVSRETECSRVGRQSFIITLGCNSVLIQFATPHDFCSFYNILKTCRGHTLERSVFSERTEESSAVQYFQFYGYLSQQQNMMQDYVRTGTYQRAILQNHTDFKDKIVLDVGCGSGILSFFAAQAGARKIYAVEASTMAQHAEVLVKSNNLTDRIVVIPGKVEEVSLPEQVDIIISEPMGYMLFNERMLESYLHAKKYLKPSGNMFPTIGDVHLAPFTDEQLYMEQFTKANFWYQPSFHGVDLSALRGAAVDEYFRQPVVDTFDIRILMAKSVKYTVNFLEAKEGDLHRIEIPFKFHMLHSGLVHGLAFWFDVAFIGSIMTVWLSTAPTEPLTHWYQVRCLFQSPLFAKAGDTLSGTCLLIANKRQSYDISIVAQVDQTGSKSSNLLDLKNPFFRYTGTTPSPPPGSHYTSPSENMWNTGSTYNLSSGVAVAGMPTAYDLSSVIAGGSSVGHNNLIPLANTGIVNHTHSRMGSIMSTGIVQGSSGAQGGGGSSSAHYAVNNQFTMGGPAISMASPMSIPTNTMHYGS
Summary of the method: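 Flag-CARM1 (mouse, baculovirus-expressed, 250 nM) with 20 μM recombinant histone H3 and 10 μg/mL BSA in 50 mM Tris-HCl, 0.2 M NaCl, 0.5 mM DTT, pH 8.0, preincubated with inhibitor (0.01–2 mM) 30 min at room temperature, centrifuged; started with 10 μM ¹⁴C-SAM, 15 min at 25 °C. SDS-PAGE, phosphorimager quantitation of H3 radioactivity.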

[8] = test system: LNCaP; assay: Growth inhibition of human LNCAP cells by MTS assay; type: functional
[9] = test system: LNCaP; assay: Inhibition of androgen dependent transcription in human LNCAP cells assessed as blockade of R1881-induced transcription at 1 to 25 uM by androgen derived MMTV-luciferase reporter gene assay; type: functional, cell-based; summary of the method: as §1
[10] = test system: LNCaP; assay: Inhibition of thymidine kinase promoter dependent transcription in human LNCAP cells at 1 uM by androgen-nondependent thymidine kinase-luciferase reporter gene assay; type: functional, cell-based; summary of the method: as §1
[11] = test system: LNCaP; assay: Inhibition of thymidine kinase promoter dependent transcription in human LNCAP cells at 10 uM by androgen-nondependent thymidine kinase-luciferase reporter gene assay; type: functional, cell-based; summary of the method: as §1
[12] = test system: LNCaP; assay: Inhibition of androgen dependent TMPRSS2 gene transcription in human LNCAP cells by RT-PCR preincubated for 10 mins before 1 nM synthetic androgen R1881 addition; type: functional, cell-based
Summary of the method: (§2)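 LNCaP cells washed with PBS, starved 24 h in phenol-red-free RPMI1640 with 0.5% double-stripped FCS, then treated with inhibitor or DMSO vehicle; 10 min later stimulated overnight with or without 10⁻⁹ M R1881. DNase I-treated Trizol RNA reverse transcribed; target mRNA quantified by SYBR green I quantitative PCR with ROX passive reference.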

[13] = test system: LNCaP; assay: Inhibition of androgen dependent ELK4 gene transcription in human LNCAP cells by RT-PCR preincubated for 10 mins before 1 nM synthetic androgen R1881 addition; type: functional, cell-based; summary of the method: as §2
[14] = test system: LNCaP; assay: Inhibition of androgen dependent IGF1-R gene transcription in human LNCAP cells by RT-PCR preincubated for 10 mins before 1 nM synthetic androgen R1881 addition; type: functional, cell-based; summary of the method: as §2
[15] = test system: LNCaP; assay: Inhibition of androgen dependent NKX3.1 gene transcription in human LNCAP cells by RT-PCR preincubated for 10 mins before 1 nM synthetic androgen R1881 addition; type: functional, cell-based; summary of the method: as §2
[16] = test system: LNCaP; assay: Inhibition of androgen dependent CXCR4 gene transcription in human LNCAP cells by RT-PCR preincubated for 10 mins before 1 nM synthetic androgen R1881 addition; type: functional, cell-based; summary of the method: as §2
[17] = test system: LNCaP; assay: Inhibition of androgen dependent MAK gene transcription in human LNCAP cells by RT-PCR preincubated for 10 mins before 1 nM synthetic androgen R1881 addition; type: functional, cell-based; summary of the method: as §2
[18] = test system: LNCaP; assay: Inhibition of androgen dependent MAF gene transcription in human LNCAP cells by RT-PCR preincubated for 10 mins before 1 nM synthetic androgen R1881 addition; type: functional, cell-based; summary of the method: as §2
[19] = test system: LNCaP; assay: Inhibition of androgen dependent […] gene transcription in human LNCAP cells by RT-PCR preincubated for 10 mins before 1 nM synthetic androgen R1881 addition; type: functional, cell-based; summary of the method: as §2
[20] = test system: LNCaP; assay: Inhibition of androgen dependent PER1 gene transcription in human LNCAP cells by RT-PCR preincubated for 10 mins before 1 nM synthetic androgen R1881 addition; type: functional, cell-based; summary of the method: as §2
[21] = test system: LNCaP; assay: Inhibition of androgen dependent GREB1 gene transcription in human LNCAP cells by RT-PCR preincubated for 10 mins before 1 nM synthetic androgen R1881 addition; type: functional, cell-based; summary of the method: as §2
[22] = test system: LNCaP; assay: Inhibition of androgen dependent FKBP5 gene transcription in human LNCAP cells by RT-PCR preincubated for 10 mins before 1 nM synthetic androgen R1881 addition; type: functional, cell-based; summary of the method: as §2
[23] = test system: LNCaP; assay: Inhibition of androgen-independent GAPDH gene transcription in human LNCAP cells by RT-PCR preincubated for 10 mins before 1 nM synthetic androgen R1881 addition; type: functional, cell-based; summary of the method: as §2

SMILES	inhibition [1] [%]	inhibition [2] [%]	other results
Nc1ccc(S(=O)(=O)c2ccc(NC(=O)NCc3ccccc3)cc2)cc1	< 5	13.6	–
O=C(Cc1ccccc1)Nc1ccc(S(=O)(=O)c2ccc(NC(=O)Cc3ccccc3)cc2)cc1	–	–	inhibition [3]: 31%
CC(NC(=O)c1ccc(N)cc1)c1ccccc1 (configuration not stated)	–	34	–
COc1ccc(CNS(=O)(=O)c2ccc(N)cc2)cc1	12	19	–
O=C(Nc1ccc(S(=O)(=O)NCCc2ccccc2)cc1)c1ccc(Cl)c(Cl)c1	–	–	GI50 [4]: 52.2 µM; inhibition [3]: 37%; inhibition [5]: Active
O=C(Nc1ccc(S(=O)(=O)NCCc2ccccc2)cc1)c1ccc(-c2ccccc2)cc1	39	42	–
O=C(Nc1ccc(S(=O)(=O)NCCc2ccccc2)cc1)c1ccc(Br)cc1	23	41	–
O=S(=O)(NCCc1ccccc1)c1ccc(NS(=O)(=O)c2ccc(Cl)cc2)cc1	–	–	IC50 [6]: 5 µM; inhibition [7]: inactive; inhibition [3]: 58%
Nc1ccc(C(=O)NCc2ccccc2)cc1	–	47	–
Nc1ccc(S(=O)(=O)NCc2ccc(Cl)cc2)cc1	–	< 5	–
CCC(=O)Nc1ccc(S(=O)(=O)c2ccc(NC(=O)CC)cc2)cc1	–	< 5	–
CCCC(=O)Nc1ccc(S(=O)(=O)c2ccc(NC(=O)CCC)cc2)cc1	14.7	44.1	–
Nc1ccc(S(=O)(=O)NCCc2ccc(Cl)cc2)cc1	–	< 5	–
Nc1ccc(S(=O)(=O)c2ccc(NC(=O)Cc3ccccc3)cc2)cc1	35.3	41.2	inhibition [3]: < 5%
O=C(Nc1ccc(S(=O)(=O)NCCc2ccccc2)cc1)c1ccccc1	15	20	–
Nc1ccc(S(=O)(=O)NCc2ccccn2)cc1	–	–	IC50 [6]: 70.7 µM; inhibition [3]: 14%
Nc1ccc(S(=O)(=O)NCc2ccccc2)cc1	22	28	–
CC(NS(=O)(=O)c1ccc(N)cc1)c1ccccc1 (configuration not stated)	28	40	–
O=S(=O)(NCCc1ccccc1)c1ccc(Cl)cc1	–	< 5	–
O=C(Cc1ccccc1)Nc1ccc(S(=O)(=O)NCCc2ccccc2)cc1	< 5	10	–
CCC(=O)Nc1ccc(S(=O)(=O)c2ccc(N)cc2)cc1	23.5	70.6	–
Nc1ccc(C(=O)Nc2ccc(S(=O)(=O)NCCc3ccccc3)cc2)cc1	40	40	–
O=C(CCl)Nc1ccc(S(=O)(=O)c2ccc(NC(=O)CCl)cc2)cc1	–	–	IC50 [6]: 1.5 µM; GI50 [4]: 1.97 µM; inhibition [7]: inactive; inhibition [3]: < 5%; GI50 [8]: 4.49 µM; inhibition [9]: Active; inhibition [10]: inactive; inhibition [11]: inactive; inhibition [12]: Active; inhibition [13]: Active; inhibition [14]: Active; inhibition [15]: Active; inhibition [16]: Active; inhibition [17]: Active; inhibition [18]: Active; inhibition [19]: Active; inhibition [20]: Active; inhibition [21]: Active; inhibition [22]: Active; inhibition [23]: inactive
Nc1ccc(S(=O)(=O)NCCc2ccc(O)cc2)cc1	30	37	–
